This is an account of results in ChEMBL document CHEMBL4732136, “Synthesis, Tumor Specificity, and Photosensitizing Efficacy of Erlotinib-Conjugated Chlorins and Bacteriochlorins: Identification of a Highly Effective Candidate for Photodynamic Therapy of Cancer” (J Med Chem, 2021).

Data set [1] in a line: Drug uptake in tumor of SCID mouse xenografted with human UMUC3 cells at 0.125 micromol/kg, iv pretreated with compound followed by light irradiation at a dose of 135 J/cm2 and 75 mW/cm2 measured after 2 to 24 hrs by IVIS analysis. Type of data set: ADME, organism-based, Neoplasm. As to conditions: in vivo, time 2-24 hrs, dose 0.125 µmol/kg; call rule not given here. In short, it runs like this:
(§1)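 Female SCID mice with UMUC3 flank/shoulder tumors, 3 per group. PS in 1% Tween80/5% dextrose given iv at 0.47, 0.25 or 0.125 μmol/kg. Whole-body fluorescence imaging by IVIS at several times after injection; average radiant efficiency measured in tumor, liver and skin.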

The nature of data set [2]: Drug uptake in tumor of iv dosed SCID mouse xenografted with UMUC3 cells by fluorescence imaging analysis. As to conditions: in vivo.
Data set [3] is described as follows: Drug uptake in tumor of SCID mouse xenografted with human UMUC3 cells at 0.25 micromol/kg, iv pretreated with compound followed by light irradiation at a dose of 135 J/cm2 and 75 mW/cm2 measured after 2 to 8 hrs by IVIS analysis. Type of data set: ADME, organism-based, Neoplasm. As to conditions: in vivo, time 2-8 hrs, dose 0.25 µmol/kg. In short, it runs like this: as §1
Background: Xenograft models place foreign cells or tissue in a host animal.

Data set [4] can be described thus: Drug uptake in skin of SCID mouse xenografted with FaDu cells at 0.47 to 0.125 micromol/kg, iv pretreated with compound followed by light irradiation at a dose of 135 J/cm2 and 75 mW/cm2 and measured at 24 hrs by IVIS analysis. The data set is classed as ADME, organism-based, Skin of body. As to conditions: in vivo, dose 0.47-0.125 µmol/kg. In short, it runs like this: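 Female SCID mice bearing FaDu tumors 4–5 mm in diameter, 3 per group. PS in 1% Tween80/5% dextrose given iv at 0.47, 0.25 or 0.125 μmol/kg. IVIS whole-body fluorescence imaged at several time points; average radiant efficiency measured in tumor, liver and skin.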

A short description of data set [5]: Drug uptake in liver of SCID mouse xenografted with human UMUC3 cells at 0.125 micromol/kg, iv pretreated with compound followed by light irradiation at a dose of 135 J/cm2 and 75 mW/cm2 measured after 2 to 24 hrs by IVIS analysis. Type of data set: ADME, organism-based. The settings on record: in vivo, time 2-24 hrs, dose 0.125 µmol/kg. In short, it runs like this:
as §1

Data set [6] can be described thus: Drug uptake in skin of iv dosed SCID mouse xenografted with human UMUC3 cells by fluorescence imaging analysis. The data set is classed as ADME, organism-based, Skin of body. As to conditions: in vivo.
The nature of data set [7]: Drug uptake in human HNT1 cells at 3.2 uM incubated for 30 mins in serum free medium followed by […] in compound-free medium by inverted fluorescence microscopic analysis. The settings on record: hnt1, 0.5 h. Type of data set: ADME, cell-based. In short, it runs like this: (§2)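 Confluent HNT1 cultures (passage 116) given 3.2 μM PS for 30 min in serum-free medium, then 5 h in serum-containing medium with PS, then 15 h chase in serum medium without PS. Fluorescence recorded at 100X with varied camera exposures and quantified digitally; pixel signal normalized to time and cell number.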

The nature of data set [8]: Drug uptake in human HNT1 cells at 3.2 uM incubated for 30 mins in DMEM media with 10% FBS followed by […] in compound-free medium by inverted fluorescence microscopic analysis. The data set is classed as ADME, cell-based. As to conditions: hnt1, 0.5 h, in the assay text read “in serum-free medium” for “in DMEM media with 10% FBS”. In short, it runs like this:
as §2

The nature of data set [9]: Drug uptake in human FaDu clone 49 cells assessed as increase in drug retention at 1.6 uM in RPMI medium with 10% FBS followed by 48 hrs chase period by inverted fluorescence microscopic analysis.
The nature of data set [10]: Drug uptake in skin of SCID mouse xenografted with human UMUC3 cells at 0.125 micromol/kg, iv pretreated with compound followed by light irradiation at a dose of 135 J/cm2 and 75 mW/cm2 measured after 2 to 24 hrs by IVIS analysis. The data set is classed as ADME, organism-based, Skin of body. The settings on record: in vivo, time 2-24 hrs, dose 0.125 µmol/kg. In short, it runs like this:
as §1

Data set [11] in a line: Drug uptake in liver of iv dosed SCID mouse xenografted with human UMUC3 cells by fluorescence imaging analysis. The data set is classed as ADME, organism-based. As to conditions: in vivo.
The subject of a further data set is HN-85-1-3. As to the kind of experiment: Photodynamic therapy in human HN-85-1-3 cells assessed as degradation of EGFR treated with compound followed by diode laser irradiation at 3 J/cm2 by immunoblot analysis. The data set is classed as functional, cell-based. In short, it runs like this: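 Primary HN-85-1-3 tumor epithelial cells loaded with graded PS doses; uptake quantified by fluorescence before light. Dishes irradiated at 37°C with 665 nm diode laser, 6 mW/cm², 3 J/cm² total. Cells lysed in RIPA immediately after light; STAT3 crosslinking and EGFR analysed by SDS-PAGE immunoblot.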
(In general: A western blot detects proteins with antibodies after separation by electrophoresis.)

The test system of a further data set is FaDu. As to the kind of experiment: Photosensitizing activity in human FaDu cells assessed as reduction in cell viability pretreated with compound for 24 hrs followed by light irradiation at 1 J/cm2 and measured after 48 hrs by MTT assay. Type of data set: functional, cell-based. The settings on record: light or radiation study. In short, it runs like this:
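Cells seeded at 0.01–0.05 x 10⁶ cells/ml; PS added 24 h after plating, top dose 1600 nM with 2-fold serial dilutions. Plates given 0 or 1 J/cm² light. MTT added 48 h later, formazan dissolved in DMSO, absorbance at 570 nm; IC50 from curve fitting.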
Background: Formazan colour is commonly taken as a measure of viable cells.

The subject of a further data set is UMUC3. In words: Photosensitizing activity in human UMUC3 cells assessed as reduction in cell viability pretreated with compound for 24 hrs followed by light irradiation at 1 J/cm2 and measured after 48 hrs by MTT assay. Type of data set: functional, cell-based. As to conditions: UMUC3, light or radiation study. In short, it runs like this: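 Cells plated 0.01x10⁶ to 0.05x10⁶ cells/ml and allowed to adhere 24 h before photosensitizer was added, top dose 1600 nM with 2-fold serial dilutions. Plates received no light (0 J/cm²) or 1 J/cm² at 565 mW, 15 cm spot. After 48 h, MTT added for 3 h, formazan solubilized in DMSO and read at 570 nm; IC₅₀ fitted from dose-response.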

With `CCC1=C(C)c2cc3[nH]c(cc4nc(c5c6[nH]c(cc1n2)c(C)c6C(=O)C5)[C@@H](CCC(=O)OC)[C@@H]4C)c(C)c3C(C)OCc1cccc(C#Cc2cccc(Nc3ncnc4cc(OCCOC)c(OCCOC)cc34)c2)c1` (some centres undefined), the Drug uptake entry in data set [1], in data set [2], in [3], in data set [4], in data set [5] and in data set [6] was “Active” in each case. Moreover, the Drug uptake result in [7], in data set [8], in data set [9], in data set [10] and in data set [11] was “Active” throughout. For the same molecule, the Activity entry in the data set with HN-85-1-3 was “Dose-dependent effect”. The concentration for half-maximal inhibition (IC50) – broadly, the concentration that inhibits the measured activity by half – in the data set with FaDu is 35.5 nM; in the data set on UMUC3, 59.4 nM.
